# Like-named read-outs stand apart in the source and are kept apart here. Marks after values point to notes of the source that are not given here.
# Columns and labels:
# mice [1] = details: mouse, cited from earlier work
# mice [2] = details: mouse, cited from earlier work; remark: listed apart in the source
# mice [3] = details: mouse, cited from earlier work; remark: listed apart in the source
# α4β2 nAChR = α4β2 nAChR (Rattus norvegicus, UniProt P09483+P12390); assay: [3H]epibatidine binding assay; details: ratio of Ki values
# mice [4] = details: mouse, cited from earlier work; remark: listed apart in the source
# mice [5] = assay: antagonism of nicotine-induced antinociception, hot-plate test; assay type: in vivo, mouse; details: for times more potent as an antagonist than varenicline in the hot-plate test: ratio of AD50 values
# mice [6] = assay: hot-plate test; assay type: in vivo, mouse
# Outline: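 Mice in a 10 cm glass cylinder on a 55.0 °C hot plate. Two control latencies, at least 10 min apart, per mouse; normal latency 8–12 sec. Endpoint: jumping or paw licking. Eight mice per dose got racemic hydrochloride test compound s.c. and were tested 5 min later. %MPE = [(test−control)/(40−control)]×100; ED50 from dose-response curve.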
# mice [7] = assay: tail-flick test; assay type: in vivo, mouse
# Outline: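 D'Amour–Smith tail-flick in mice. Racemic hydrochloride test compound given s.c., with testing 5 min later. %MPE = [(test−control)/(10−control)]×100. 8–12 mice per dose, minimum four doses; ED50 with confidence limits from the dose-response curve.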
# mice [8] = assay: hypothermia; assay type: in vivo, mouse; details: ratio of ED50 values
# Outline: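 Mouse rectal temperature read by thermistor probe (inserted 24 mm) and digital thermometer, just before and 30 min after s.c. saline or racemic hydrochloride test compound. Change in temperature calculated for each mouse.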
# mice [9] = assay: spontaneous activity; assay type: in vivo, mouse; details: ratio of ED50 values
# mice [10] = assay: antagonism of nicotine-induced antinociception, tail-flick test; assay type: in vivo; details: Mus musculus, sc, read-out: AD50 (µg/kg) tail-flick
# mice [11] = details: mouse; antagonism of nicotine-induced antinociception; cited from earlier work
# mice [12] = details: mouse; antagonism of nicotine-induced antinociception; cited from earlier work; remark: listed apart in the source
# Sequence of α4β2 nAChR (P12390 25-500): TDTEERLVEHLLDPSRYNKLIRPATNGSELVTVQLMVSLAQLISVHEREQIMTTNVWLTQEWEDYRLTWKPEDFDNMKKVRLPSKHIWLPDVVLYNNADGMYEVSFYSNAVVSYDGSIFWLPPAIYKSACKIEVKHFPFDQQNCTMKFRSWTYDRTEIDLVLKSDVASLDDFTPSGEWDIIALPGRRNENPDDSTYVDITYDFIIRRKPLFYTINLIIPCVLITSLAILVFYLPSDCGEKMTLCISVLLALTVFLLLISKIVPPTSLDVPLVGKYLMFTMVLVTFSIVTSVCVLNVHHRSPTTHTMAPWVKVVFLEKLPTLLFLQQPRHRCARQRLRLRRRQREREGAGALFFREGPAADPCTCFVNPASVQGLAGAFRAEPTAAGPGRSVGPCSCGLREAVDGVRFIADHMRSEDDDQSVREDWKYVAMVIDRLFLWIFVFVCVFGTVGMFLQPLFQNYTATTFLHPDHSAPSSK
# Sequence of α4β2 nAChR (P09483 31-630): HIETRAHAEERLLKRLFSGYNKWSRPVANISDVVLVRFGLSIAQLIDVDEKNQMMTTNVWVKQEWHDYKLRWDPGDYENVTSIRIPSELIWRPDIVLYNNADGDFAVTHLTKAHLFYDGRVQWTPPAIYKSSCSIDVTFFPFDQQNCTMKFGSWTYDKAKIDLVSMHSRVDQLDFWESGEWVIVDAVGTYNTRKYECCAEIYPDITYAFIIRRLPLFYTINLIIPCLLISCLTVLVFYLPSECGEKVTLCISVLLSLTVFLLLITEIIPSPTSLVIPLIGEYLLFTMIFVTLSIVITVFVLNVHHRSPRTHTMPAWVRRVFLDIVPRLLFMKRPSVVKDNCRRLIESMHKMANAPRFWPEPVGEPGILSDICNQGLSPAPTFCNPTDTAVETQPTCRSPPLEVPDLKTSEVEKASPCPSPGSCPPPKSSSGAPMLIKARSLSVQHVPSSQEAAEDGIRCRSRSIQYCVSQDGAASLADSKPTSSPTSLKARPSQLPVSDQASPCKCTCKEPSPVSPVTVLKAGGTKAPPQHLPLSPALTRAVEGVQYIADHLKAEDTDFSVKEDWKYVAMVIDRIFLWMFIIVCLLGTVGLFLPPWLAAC
structure (smiles),measurement,setting,value
Clc1ncc([C@H]2C[C@@H]3CC[C@H]2N3)cc1-c1ccccc1 [5a],ED50 mg/kg tail-flick,mice [1]; (confidence limits),0.7 ^g (0.5–1.0) mg/kg
same,ED50 mg/kg spontaneous activity,mice [2]; (confidence limits),0.35 ^g (0.2–0.85) mg/kg
same,ED50 mg/kg hypothermia,mice [3]; (confidence limits),0.4 ^g (0.1–0.9) mg/kg
same,times higher affinity at the α4β2 nAChR than nicotine,α4β2 nAChR,71 times
same,times higher affinity at the α4β2 nAChR than varenicline,α4β2 nAChR,6 times
same,ED50 mg/kg hot-plate,mice [4]; (confidence limits),1.0 ^g (0.5–2.0) mg/kg
"Fc1cccc(-c2cc([C@H]3C[C@@H]4CC[C@H]3N4)cnc2Cl)c1 [5c, 3′-(3-Fluorophenyl)epibatidine]",times more potent as an antagonist than varenicline in the hot-plate test,mice [5],5.5 times
"Clc1cccc(-c2cc([C@H]3C[C@@H]4CC[C@H]3N4)cnc2Cl)c1 [5e, 3′-(3-Chlorophenyl)epibatidine]",times more potent as an antagonist than varenicline in the hot-plate test,mice [5],5.9 times
same,selectivity for α4β2 nAChR relative to α7 nAChR,α4β2 nAChR,greater than 2000 fold
"Nc1cccc(-c2cc([C@H]3C[C@@H]4CC[C@H]3N4)cnc2Cl)c1 [5j, 3′-(3-Aminophenyl)epibatidine]",AD50 (µg/kg) hot-plate,"mice [5]; mouse, antagonism of nicotine-induced antinociception, (confidence limits)",26 (5–90) µg/kg
same,times more potent as an antagonist than varenicline in the hot-plate test,mice [5],18 times
same,"times weaker than epibatidine (1), hot-plate",mice [6]; ratio of ED50 values,75 times
same,"times weaker than epibatidine (1), tail-flick",mice [7]; ratio of ED50 values,57 times
same,"times weaker than epibatidine (1), hypothermia",mice [8],76 times
same,"times weaker than epibatidine (1), spontaneous activity",mice [9],30 times
"COc1ccc(-c2cc([C@H]3C[C@@H]4CC[C@H]3N4)cnc2Cl)cc1 [5k, 3′-(4-Methoxylphenyl)epibatidine]",ED50,mice [10],10 µg/kg
"CN(C)c1cccc(-c2cc([C@H]3C[C@@H]4CC[C@H]3N4)cnc2Cl)c1 [5m, 3′-(3-Dimethylaminophenyl)epibatidine]",agonist activity in the hot-plate test,mice [6]; mouse,did not have agonist activity
same,agonist activity in the tail-flick test,mice [7]; mouse,did not have agonist activity
"Clc1ccc([C@@H]2C[C@H]3CC[C@@H]2N3)cn1 [(+)-epibatidine, epibatidine]",ED50 mg/kg tail-flick,mice [1],0.0061 ^e mg/kg
"Clc1ccc([C@@H]2C[C@H]3CC[C@@H]2N3)cn1 [(−)-epibatidine, epibatidine]",ED50 mg/kg tail-flick,mice [1],0.0066 ^e mg/kg
"c1cnc2cc3c(cc2n1)[C@@H]1CNC[C@H]3C1 [varenicline, reference compound]",agonist activity in the tail-flick test,mice [1],inactive
same,ED50 mg/kg spontaneous activity,mice [2],2.1 mg/kg
same,ED50 mg/kg hypothermia,mice [3],2.8 mg/kg
same,AD50 (µg/kg) tail-flick,mice [11],0.2 µg/kg
same,AD50 (µg/kg) hot-plate,mice [12],470 µg/kg
same,agonist activity in the hot-plate test,mice [4],inactive
